# Measurements from ChEMBL document CHEMBL5678802, “Small-molecule p21-activated kinase inhibitor PF-3758309 is a potent inhibitor of oncogenic signaling and tumor growth” (Proc Natl Acad Sci U S A, 2010).
# Activity calls are given as the source filed them. The calls are words filed in the database; no cut-off is given here.
# How the values were obtained:
# COLO 320DM = test: Antiproliferative activity against human COLO 320DM cells assessed as inhibition of cell proliferation incubated for 3 days by CellTiter-Glo Luminescent Cell Viability Assay; format: functional, cell-based; settings: 72 h
# Outline: (§1)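 Cancer cell lines seeded in 384-well plates on day 1; compound added on day 2 and left for 3 days. On day 5 all medium was aspirated, and viable cells were quantified by CellTiter-Glo luminescence, which measures cellular ATP. Dose-dependent effects on proliferation were determined.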
# DLD-1 [1] = test: Antiproliferative activity against human DLD-1 cells assessed as inhibition of cell proliferation incubated for 3 days by CellTiter-Glo Luminescent Cell Viability Assay; format: functional, cell-based; settings: DLD-1, 72 h; outline: as §1
# [2] = Antiproliferative activity against human GTL16S4 acquired resistance cells assessed as inhibition of cell proliferation incubated for 3 days by CellTiter-Glo Luminescent Cell Viability Assay; format: functional, cell-based; settings: 72 h; outline: as §1
# NCI-H1734 = test: Antiproliferative activity against human NCI-H1734 cells assessed as inhibition of cell proliferation incubated for 3 days by CellTiter-Glo Luminescent Cell Viability Assay; format: functional, cell-based; settings: NCI-H1734, 72 h
# Outline: (§2)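 Cells of each line were plated in 384-well plates on day 1 and exposed to compound from day 2 for 3 days. On day 5 all medium was aspirated. Viable cell number was read by CellTiter-Glo luminescence, which quantifies cellular ATP.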
# Hs 766 = test: Antiproliferative activity against human Hs766T cells assessed as inhibition of cell proliferation incubated for 3 days by CellTiter-Glo Luminescent Cell Viability Assay; format: functional, cell-based; settings: Hs 766, 72 h; outline: as §1
# SU.86.86 = test: Antiproliferative activity against human SU-86-86 cells assessed as inhibition of cell proliferation incubated for 3 days by CellTiter-Glo Luminescent Cell Viability Assay; format: functional, cell-based; settings: SU.86.86, 72 h; outline: as §2
# NCI-H1650 = test: Inhibition of anchorage independent cell growth in human NCI-H1650 cells incubated for 6 days by Alamar blue reagent based fluorescence plate reader analysis; format: functional; settings: NCI-H1650, 144 h
# HCC1395 = test: Antiproliferative activity against human HCC1395 cells assessed as inhibition of cell proliferation incubated for 3 days by CellTiter-Glo Luminescent Cell Viability Assay; format: functional, cell-based; settings: HCC1395, 72 h; outline: as §1
# DLD-1 [3] = test: Antitumor activity against PAK4 -/+ human DLD-1 cells xenografted in nude mouse assessed as tumor growth inhibition at 20 mg/kg, po administered once daily for 9 to 18 days relative to control; format: functional; settings: time 9-18 day, read-out: TGI
# Outline: (§3)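 Tumor cells were implanted s.c. into the right flank of female nu/nu nude mice aged 6–8 weeks. Animals were randomized into treatment groups once tumors were established (example: day 8 postimplant, about 170 mm3, animals >22 g). Compound in 0.5% methylcellulose was given by oral gavage. Tumors were measured with calipers two to three times per week.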
# [4] = target: Ribosomal protein S6 kinase alpha-3 (Homo sapiens, UniProt P51812); test: Inhibition of human RSK2 in presence of ATP relative to control; settings: concentration not given here
# [5] = target: Tyrosine-protein kinase Fyn (Homo sapiens, UniProt P06241); test: Inhibition of human FYN in presence of ATP
# [6] = target: Serine/threonine-protein kinase Chk2 (Homo sapiens, UniProt O96017); test: Inhibition of human CHK2 in presence of ATP by cellular assay
# [7] = target: Ribosomal protein S6 kinase alpha-2 (Homo sapiens, UniProt Q15349); test: Inhibition of human RSK3 in presence of ATP by cellular assay
# [8] = target: T1, Serine/threonine-protein kinase D1 (Homo sapiens, UniProt Q15139); test: Inhibition of human PKCmu in presence of ATP by cellular assay
# T1 sequence (Q15139 whole entry): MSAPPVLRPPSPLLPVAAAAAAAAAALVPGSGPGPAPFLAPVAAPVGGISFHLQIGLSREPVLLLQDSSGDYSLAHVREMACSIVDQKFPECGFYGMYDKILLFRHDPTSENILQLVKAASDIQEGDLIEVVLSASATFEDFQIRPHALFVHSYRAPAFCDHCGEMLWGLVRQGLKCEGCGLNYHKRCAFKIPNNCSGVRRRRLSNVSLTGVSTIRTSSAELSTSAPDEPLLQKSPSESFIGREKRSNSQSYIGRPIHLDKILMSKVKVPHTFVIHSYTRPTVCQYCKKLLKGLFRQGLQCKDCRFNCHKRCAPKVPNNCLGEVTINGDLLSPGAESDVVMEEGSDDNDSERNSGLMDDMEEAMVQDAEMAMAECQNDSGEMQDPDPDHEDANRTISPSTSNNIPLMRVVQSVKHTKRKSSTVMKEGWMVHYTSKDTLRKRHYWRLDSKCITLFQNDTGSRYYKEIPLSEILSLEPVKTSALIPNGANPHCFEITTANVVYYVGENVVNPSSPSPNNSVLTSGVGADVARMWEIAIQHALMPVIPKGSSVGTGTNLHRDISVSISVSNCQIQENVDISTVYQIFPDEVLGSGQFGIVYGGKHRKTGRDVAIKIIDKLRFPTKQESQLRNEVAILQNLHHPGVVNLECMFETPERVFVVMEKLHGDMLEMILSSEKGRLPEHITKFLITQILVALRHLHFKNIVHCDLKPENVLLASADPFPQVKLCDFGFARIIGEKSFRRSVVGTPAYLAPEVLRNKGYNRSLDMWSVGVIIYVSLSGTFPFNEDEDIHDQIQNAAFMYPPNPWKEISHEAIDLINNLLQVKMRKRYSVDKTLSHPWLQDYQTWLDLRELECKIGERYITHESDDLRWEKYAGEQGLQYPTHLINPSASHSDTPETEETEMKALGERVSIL
# HCT-116 [9] = test: Induction of cell cycle arrest in human HCT-116 cells assessed as accumulation of cells at G2/M phase at 100 nM measured after 48 hrs by fluorescence activated cell sorter analysis (reference value: 19.78%); format: functional
# HCT-116 [10] = test: Antitumor activity against human HCT-116 cells xenografted in nude mouse assessed as tumor growth inhibition at 15 mg/kg, po administered twice daily for 9 to 18 days relative to control; format: functional; settings: time 9-18 day, read-out: TGI
# DLD-1 [11] = test: Antitumor activity against PAK4 -/+ human DLD-1 cells xenografted in nude mouse assessed as tumor growth inhibition at 10 mg/kg, po administered once daily for 9 to 18 days relative to control; format: functional; settings: time 9-18 day, read-out: TGI; outline: as §3
# M24met = test: Antitumor activity against human M24met cells xenografted in nude mouse assessed as tumor growth inhibition at 25 mg/kg, po administered once daily for 9 to 18 days relative to control; format: functional; settings: time 9-18 day, read-out: TGI
# HCT-116 [12] = test: Antitumor activity against human HCT-116 cells xenografted in nude mouse assessed as reduction in BAD phosphorylation at S136 residue at 15 to 150 mg/kg/day administered via pump for 18 hrs by Reverse-Phase protein array analysis; format: functional, organism-based; settings: dose 15-150 mg/kg/day
# HCT-116 [13] = test: Antitumor activity against human HCT-116 cells xenografted in nude mouse assessed as reduction in AKT1 phosphorylation at S473 residue at 15 to 150 mg/kg/day administered via pump for 18 hrs by Reverse-Phase protein array analysis; format: functional, organism-based; settings: dose 15-150 mg/kg/day
# HCT-116 [14] = test: Antitumor activity against human HCT-116 cells xenografted in nude mouse assessed as reduction in Src phosphorylation at Y416 residue at 15 to 150 mg/kg/day administered via pump for 18 hrs by Reverse-Phase protein array analysis; format: functional, organism-based; settings: dose 15-150 mg/kg/day
# Sequence of Tyrosine-protein kinase Fyn (P06241 whole entry): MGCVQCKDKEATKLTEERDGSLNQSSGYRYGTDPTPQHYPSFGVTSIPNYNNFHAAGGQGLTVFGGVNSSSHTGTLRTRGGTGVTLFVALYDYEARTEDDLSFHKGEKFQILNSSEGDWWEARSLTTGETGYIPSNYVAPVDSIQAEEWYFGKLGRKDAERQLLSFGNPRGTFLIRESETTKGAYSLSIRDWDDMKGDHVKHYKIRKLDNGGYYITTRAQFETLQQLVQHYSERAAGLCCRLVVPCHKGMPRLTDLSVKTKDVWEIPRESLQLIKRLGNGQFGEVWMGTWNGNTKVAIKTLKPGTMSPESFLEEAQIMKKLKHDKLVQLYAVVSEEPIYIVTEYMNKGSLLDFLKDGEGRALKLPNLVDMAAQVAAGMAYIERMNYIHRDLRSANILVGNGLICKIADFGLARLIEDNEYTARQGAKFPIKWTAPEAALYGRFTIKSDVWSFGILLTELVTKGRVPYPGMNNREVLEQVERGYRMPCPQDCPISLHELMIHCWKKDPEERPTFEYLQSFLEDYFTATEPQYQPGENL
# Sequence of Ribosomal protein S6 kinase alpha-3 (P51812 whole entry): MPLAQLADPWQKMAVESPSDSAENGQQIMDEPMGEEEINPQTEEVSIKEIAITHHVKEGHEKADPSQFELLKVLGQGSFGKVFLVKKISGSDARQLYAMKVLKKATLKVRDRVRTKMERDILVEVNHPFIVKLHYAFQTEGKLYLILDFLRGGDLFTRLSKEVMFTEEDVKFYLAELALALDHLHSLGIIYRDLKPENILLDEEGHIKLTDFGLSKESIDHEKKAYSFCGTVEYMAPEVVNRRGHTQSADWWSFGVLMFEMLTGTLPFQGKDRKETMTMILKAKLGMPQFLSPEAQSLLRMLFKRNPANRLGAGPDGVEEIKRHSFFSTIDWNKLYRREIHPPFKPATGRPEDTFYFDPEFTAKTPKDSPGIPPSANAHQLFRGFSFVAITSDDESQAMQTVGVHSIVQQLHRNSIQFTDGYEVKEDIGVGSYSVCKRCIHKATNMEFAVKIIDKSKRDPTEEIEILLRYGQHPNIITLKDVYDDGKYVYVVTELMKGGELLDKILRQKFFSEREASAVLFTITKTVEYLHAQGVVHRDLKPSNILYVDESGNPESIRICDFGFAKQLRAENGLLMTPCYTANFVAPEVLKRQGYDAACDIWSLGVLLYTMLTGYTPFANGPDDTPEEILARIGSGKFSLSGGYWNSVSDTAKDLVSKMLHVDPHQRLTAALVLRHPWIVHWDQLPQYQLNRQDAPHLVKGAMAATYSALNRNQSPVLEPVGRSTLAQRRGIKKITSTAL
# Sequence of Ribosomal protein S6 kinase alpha-2 (Q15349 whole entry): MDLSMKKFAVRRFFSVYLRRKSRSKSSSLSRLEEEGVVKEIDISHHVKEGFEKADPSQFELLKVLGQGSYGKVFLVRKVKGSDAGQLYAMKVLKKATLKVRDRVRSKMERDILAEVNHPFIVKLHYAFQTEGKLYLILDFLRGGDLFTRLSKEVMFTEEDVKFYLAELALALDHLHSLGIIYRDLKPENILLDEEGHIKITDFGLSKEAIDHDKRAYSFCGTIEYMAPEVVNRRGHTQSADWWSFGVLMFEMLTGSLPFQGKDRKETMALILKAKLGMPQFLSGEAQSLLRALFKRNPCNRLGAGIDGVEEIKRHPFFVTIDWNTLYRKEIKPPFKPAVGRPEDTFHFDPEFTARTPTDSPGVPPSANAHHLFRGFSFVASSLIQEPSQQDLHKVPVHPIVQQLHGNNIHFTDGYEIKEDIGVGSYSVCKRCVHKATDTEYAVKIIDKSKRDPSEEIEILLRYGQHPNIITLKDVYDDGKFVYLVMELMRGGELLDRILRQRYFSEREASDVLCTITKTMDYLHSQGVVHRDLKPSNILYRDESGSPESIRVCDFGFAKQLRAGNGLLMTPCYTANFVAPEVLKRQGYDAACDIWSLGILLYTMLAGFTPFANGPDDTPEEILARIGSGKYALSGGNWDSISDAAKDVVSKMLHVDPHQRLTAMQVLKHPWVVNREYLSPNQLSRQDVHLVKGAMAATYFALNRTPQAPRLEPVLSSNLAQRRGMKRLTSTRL
# Sequence of Serine/threonine-protein kinase Chk2 (O96017 whole entry): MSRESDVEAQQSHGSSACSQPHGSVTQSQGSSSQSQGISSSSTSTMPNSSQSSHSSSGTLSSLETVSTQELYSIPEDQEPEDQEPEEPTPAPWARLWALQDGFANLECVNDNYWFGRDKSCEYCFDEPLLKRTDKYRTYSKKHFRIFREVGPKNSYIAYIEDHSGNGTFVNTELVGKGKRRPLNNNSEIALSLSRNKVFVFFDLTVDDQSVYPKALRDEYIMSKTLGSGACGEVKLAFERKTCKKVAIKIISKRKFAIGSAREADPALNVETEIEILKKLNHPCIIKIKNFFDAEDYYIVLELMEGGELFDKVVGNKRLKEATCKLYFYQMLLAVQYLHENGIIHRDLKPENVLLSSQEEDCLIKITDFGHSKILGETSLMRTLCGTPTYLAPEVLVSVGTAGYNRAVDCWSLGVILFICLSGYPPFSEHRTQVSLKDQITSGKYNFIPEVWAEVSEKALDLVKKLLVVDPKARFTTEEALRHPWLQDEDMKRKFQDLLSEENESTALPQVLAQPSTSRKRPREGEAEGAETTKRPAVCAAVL
smiles,measurement,setting,value
Cc1nc(Nc2n[nH]c3c2CN(C(=O)N[C@H](CN(C)C)c2ccccc2)C3(C)C)c2sccc2n1 [PF-03758309],IC50,COLO 320DM,205 nM
same,IC50,DLD-1 [1],10000 nM
same,IC50,[2],10000 nM
same,IC50,NCI-H1734,4.1 nM
same,IC50,Hs 766,416 nM
same,IC50,SU.86.86,898 nM
same,IC50,NCI-H1650,5.57 nM
same,IC50,HCC1395,1.6 nM
same,inhibition in vivo at 20 mg/kg,DLD-1 [3],0%
same,inhibition,[4],101%
same,IC50,[5],46 nM
same,IC50,[6],302 nM
same,IC50,[7],1960 nM
same,IC50,[8],2830 nM
same,Activity,HCT-116 [9],23.08%
same,inhibition in vivo at 15 mg/kg,HCT-116 [10],79%
same,inhibition in vivo at 10 mg/kg,DLD-1 [11],0%
same,inhibition in vivo at 25 mg/kg,M24met,85%
same,Activity,HCT-116 [12],Active
same,Activity,HCT-116 [13],Active
same,Activity,HCT-116 [14],Active
